Calls of active or inactive are those of the source. The rule behind the calls is not given here.
Key:
[1] = biological target: T1, L-lactate dehydrogenase A chain (Homo sapiens, UniProt P00338); assay: Binding affinity to 6-His-tagged human LDHA (2 to 322 amino acid residue) expressed in Escherichia coli BL21 (DE3) cells by NMR analysis in presence of NADH
[2] = biological target: T1, L-lactate dehydrogenase A chain; assay: Inhibition of full length human recombinant LDHA expressed in Escherichia coli BL21 (DE3) cells after 10 mins by spectrophotometric analysis
[3] = biological target: T1, L-lactate dehydrogenase A chain; assay: Binding affinity to 6-His-tagged human LDHA (2 to 322 amino acid residue) expressed in Escherichia coli BL21 (DE3) cells by SPR analysis
[4] = biological target: L-lactate dehydrogenase B chain (Homo sapiens, UniProt P07195); assay: Inhibition of human recombinant LDHB (2 to 334 amino acid residue) expressed in Escherichia coli BL21 (DE3) cells after 10 mins by spectrophotometric analysis
[5] = biological target: T1, L-lactate dehydrogenase A chain; assay: Binding affinity to 6-His-tagged human LDHA (2 to 322 amino acid residue) expressed in Escherichia coli BL21 (DE3) cells by NMR analysis in presence of NAD+
Outline: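 Ligand-observed NMR at 298 K, 600 MHz, in 100 mM HEPES pH 7.5, 2 mM TCEP, 0.02% sodium azide, with 1 mM NAD⁺ present. Binding was detected by WaterLOGSY and T₁ρ-filtered 1D spectra (LDHA 40−48 μM monomer). […] Single experiment.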

L-lactate dehydrogenase B chain, sequence (P07195 whole entry, the tested form may be a part): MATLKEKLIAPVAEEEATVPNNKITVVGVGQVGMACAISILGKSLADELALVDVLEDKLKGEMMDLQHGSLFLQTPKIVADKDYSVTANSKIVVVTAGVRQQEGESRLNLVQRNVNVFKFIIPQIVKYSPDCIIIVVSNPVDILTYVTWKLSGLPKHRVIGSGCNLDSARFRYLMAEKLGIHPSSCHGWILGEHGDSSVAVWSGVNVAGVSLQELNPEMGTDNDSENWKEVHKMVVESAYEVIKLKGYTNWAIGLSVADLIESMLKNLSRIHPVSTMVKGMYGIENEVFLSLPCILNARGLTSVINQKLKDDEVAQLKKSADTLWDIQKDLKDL

| Compound | Kd ([1]; read-out: Kd) [µM] | IC50 [2] [µM] | Kd ([3]; read-out: Kd) [µM] | other results |
| --- | --- | --- | --- | --- |
| NS(=O)(=O)c1ccc(O)c2ccccc12 | 400 | > 500 |  | Kd ([3]; bl21-de3): Not Active |
| Clc1ccccc1-c1nnn[nH]1 |  |  |  | Kd ([3]; bl21-de3): Not Active |
| Cc1nc2ccc(NC(=O)CCNC(N)=O)cc2s1 |  |  |  | Kd ([1]; bl21-de3): Active |
| NC(=O)C1=CN([C@@H]2O[C@H](COP(=O)(O)O)[C@@H](O)[C@H]2O)C=CC1 | 4000 | > 500 |  | Kd ([3]; bl21-de3): Not Active |
| Cc1nc2ccc(NC(=O)CCNC(=O)NCCc3ccc(OC(C(=O)O)C(=O)O)cc3)cc2s1 |  | 29.5 | 1.2 |  |
| CC(=O)Nc1ccc2nc(C)sc2c1 |  | > 500 | 790 |  |
| O=C(O)c1ccc2ccccc2c1O [CARBOXYNAPHTHOL] | 640 | > 500 |  | Kd ([3]; bl21-de3): Not Active |
| Cc1nc2ccc(NC(=O)CCNC(=O)NCCOc3ccc(CCC(=O)O)cc3)cc2s1 |  | 86.2 | 3.2 |  |
| CCCSc1nc2ccc(NC(=O)CCNC(N)=O)cc2s1 |  | > 500 | 35 | Kd ([1]; bl21-de3): Active |
| Cc1nc2ccc(NC(=O)CCC(=O)O)cc2s1 | 540 | > 500 | 500 |  |
| CCCSc1nc2ccc(NC(=O)CCNC(=O)CCCc3ccc(CC(C(=O)O)C(=O)O)cc3)cc2s1 |  | 0.27 | 0.008 |  |
| O=c1[nH]n(-c2ccccc2)c2ncccc12 | 300 | > 500 | 1600 |  |
| Nc1ncnc2c1ncn2[C@@H]1O[C@H](COP(=O)(O)O)[C@@H](O)[C@H]1O [ADENOSINE PHOSPHATE] | 650 | > 500 |  | Kd ([3]; bl21-de3): Not Active |
| NC(=O)C1=CN([C@@H]2O[C@H](COP(=O)(O)OP(=O)(O)OC[C@H]3O[C@@H](n4cnc5c(N)ncnc54)[C@H](O)[C@@H]3O)[C@@H](O)[C@H]2O)CCC1 |  | 132 | 12.8 | IC50 [4]: 9.4 µM; Activity [5]: Active |
| COc1ccc(CC(C(=O)O)C(=O)O)cc1 | 240 | > 500 | 1100 |  |
| Cc1nc2ccc(NC(=O)CCNC(=O)NCCc3ccc(CC(C(=O)O)C(=O)O)cc3)cc2s1 |  | 1.9 |  |  |

Further lines, with some results ahead:

| Kd ([1]; read-out: Kd) [µM] | IC50 [2] [µM] | Kd ([3]; read-out: Kd) [µM] | Compound | other results |
| --- | --- | --- | --- | --- |
| > 9 | > 500 |  | O=C(O)c1cc2c(C(F)(F)F)cc(-c3ccccc3)cc2n1O |  |
|  | 7.4 | 0.18 | CCCSc1nc2ccc(NC(=O)CCNC(=O)NCCc3ccc(OC(C(=O)O)C(=O)O)cc3)cc2s1 |  |
|  | 450 |  | O=C(O)c1nsnc1O | IC50 [4]: 7.8 µM; Kd ([3]; bl21-de3): Not Active |
|  | 0.29 | 0.06 | CCCSc1nc2ccc(NC(=O)CCNC(=O)NCCc3ccc(CC(C(=O)O)C(=O)O)cc3)cc2s1 |  |
| 92 | > 500 | 40 | CCCSc1nc2ccc(NC(=O)CCC(=O)O)cc2s1 |  |
| 5000 |  |  | O=C(O)CC(=O)O [MALONIC ACID] |  |
|  | 4.2 |  | Cc1nc2ccc(NC(=O)CCNC(=O)NCCOc3ccc(CC(C(=O)O)C(=O)O)cc3)cc2s1 |  |
|  | 3.1 | 0.046 | CCCSc1nc2ccc(NC(=O)CCNC(=O)NCCOc3ccc(CC(C(=O)O)C(=O)O)cc3)cc2s1 |  |
|  | 0.5 |  | Cc1nc2ccc(NC(=O)CCNC(=O)CCCc3ccc(CC(C(=O)O)C(=O)O)cc3)cc2s1 |  |
| 1400 | > 500 |  | c1cncc(-c2nc3ccccc3[nH]2)c1 | Kd ([3]; bl21-de3): Not Active |
| 2400 | > 500 | 3000 | COCCNc1ncnc2ccccc12 |  |
